The results in this text go back to PubChem BioAssay.

As a reminder, the inhibition is the change of the read-out against control, counted positive when it falls.

The source made the active and inactive calls.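 Rule for the calls, unless noted: active = inhibition at or above 50% at 10 µM; inactive = inhibition below 50%.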

Assay [1] in a line: inhibitors of TNFa-induced NFkB p65 translocation, primary screen, imaging, HUVEC, MLSMR starter and 10KST1 sets (AID 438;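 active = inhibition above 20% together with a positive visual image hit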;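 note: compound added about 3h40 before a 20 min TNFalpha stimulation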;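 for inhibition: signal is the nuclear over cytoplasmic p65 intensity ratio per well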). The following applies: HUVEC TNFa-induced p65 nuclear translocation; cell count: measured here: nuclei count (cytotoxicity indicator), at 2.08 µM; inhibition: at 2 µM, stronger effect = higher value, 0% TNFa-plus-vehicle, 100% no-TNFa wells.
A short description of assay [2]: inhibitors of mutant huntingtin aggregation, primary screen, imaging, exon1htt(103Q)mCFP cells, high-content imaging (AID 483;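 active = visual image review flags a hit and inhibition of aggregation exceeds 20%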;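 note: compound exposure lasted 3 days before fixation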;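 for nuclei count: percent of the per-plate median nuclei count of sample wells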). The following applies: exon1htt(103Q)mCFP cell line, aggregate imaging, at 2 µM; inhibition of aggregation: stronger effect = higher value; nuclei count: measured here: cell count, toxicity.
Assay [3] in a line: inhibitors of E-selectin induction by TNFa, primary screen, imaging, HUVEC, immunofluorescence, MLSMR starter and 10KST1 sets (AID 487;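 active = visually confirmed hit in the image check and inhibition above 20%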;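 for inhibition: signal is fraction of cell area covered by stained E-selectin grains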;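 for nuclei count: 100% = median nuclei count of all wells on the same plate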). The following applies: HUVEC TNFalpha-induced E-selectin immunofluorescence imaging, at 2 µM; inhibition: stronger effect = higher value; nuclei count: measured here: cell number, toxicity.
In assay [4] the target is Voltage-gated potassium channel subunit beta-2 (Rattus norvegicus) (UniProt P62483). In words: KvBeta enzyme negative modulators, primary screen, biochemical, NADPH fluorescence (AID 622;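 active = fluorescence slope higher than the sample average by over 3 SD, cut at about -0.22 in these data, passing the limit was not always enough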;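 note: slope of raw intensity against log time taken from 70 to 1610 s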). The following applies: recombinant KvBeta, 4-cyanobenzaldehyde reduction, at 10 µM, stronger effect = higher value.
Chain of Voltage-gated potassium channel subunit beta-2 (Rattus norvegicus) (P62483 whole entry, looked up): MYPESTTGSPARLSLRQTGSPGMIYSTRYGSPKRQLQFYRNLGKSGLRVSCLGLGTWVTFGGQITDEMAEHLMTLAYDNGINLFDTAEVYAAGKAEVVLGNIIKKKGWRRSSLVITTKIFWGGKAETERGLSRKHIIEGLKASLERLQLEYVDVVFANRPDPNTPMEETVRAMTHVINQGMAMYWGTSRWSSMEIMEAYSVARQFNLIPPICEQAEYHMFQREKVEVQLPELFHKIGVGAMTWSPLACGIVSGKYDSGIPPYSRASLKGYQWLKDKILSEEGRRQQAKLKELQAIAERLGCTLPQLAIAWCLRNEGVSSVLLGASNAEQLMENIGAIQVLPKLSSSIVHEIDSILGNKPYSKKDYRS
The target is the same in assay [5]. The assay can be described thus: KvBeta positive modulators, primary screen, biochemical, NADPH fluorescence (AID 623;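 active = NADPH fluorescence slope more negative than the mean of all samples by about 3 SD, 99.7% confidence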;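 note: fluorescence intensity change per second fitted from 20 to 320 s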). The settings on record: Recombinant KvBeta, NADPH fluorescence decrease slope, 10 min; at 10 µM; stronger effect = lower value.
Assay [6] addresses Muscarinic acetylcholine receptor M4 (Homo sapiens) (UniProt P08173). The assay can be described thus: compounds altering M4/GIRK thallium flux, either direction, primary screen, M4 allosteric agonist project, cell-based, HEK293 M4/GIRK, BTC-AM (AID 625;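 active = fluorescence slope after compound addition differing from the mean of all tested samples at 99.7% confidence, mostly higher but some lower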;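 note: thallium influx through GIRK channels coupled to M4 in HEK293 cells with BTC-AM dye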). The following applies: at 10 µM, actives lie on both sides. In outline: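 Material: HEK293 cells with M4 receptor and GIRK channels; Times: cells overnight at 37 °C, BTC-AM loading 1 h, reads 2 min total; Technique: kinetic BTC-AM fluorescence sampled at 1 Hz, 10 s pre-addition baseline; Read-out basis: slope over 15–24 s of trace normalized to starting intensity; Controls: carbachol positive, DMSO negative.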

The nature of assay [7]: inhibitors of Sendai virus-induced IRF3 signaling, primary screen, TLR/RLR signaling modifier project, cell-based, Sendai virus stimulus, luciferase, 10K MLSCN set (AID 602276).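 Note: firefly luciferase from ISG56 promoter only with Renilla not read in this screen; 0% = Sendai virus plus DMSO and 100% = medium plus DMSO without virus.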 The following applies: HEK293 RL24 IRF3 luciferase reporter, at 10 µM, stronger effect = higher value. For orientation: In a reporter assay the amount or activity of a reporter protein is the signal.
The nature of assay [8]: inhibitors of poly I:C-induced TLR3 signaling, primary screen, cell-based, poly I:C stimulus, luciferase, 10K MLSCN set (AID 602277;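 active = inhibition of the reporter signal at or above 50%; inactive = inhibition below 50%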). The settings on record: HEK293-TLR3 RL24 IRF3 luciferase reporter, at 10 µM, stronger effect = higher value.

Chain of Muscarinic acetylcholine receptor M4 (Homo sapiens) (P08173 whole entry, looked up): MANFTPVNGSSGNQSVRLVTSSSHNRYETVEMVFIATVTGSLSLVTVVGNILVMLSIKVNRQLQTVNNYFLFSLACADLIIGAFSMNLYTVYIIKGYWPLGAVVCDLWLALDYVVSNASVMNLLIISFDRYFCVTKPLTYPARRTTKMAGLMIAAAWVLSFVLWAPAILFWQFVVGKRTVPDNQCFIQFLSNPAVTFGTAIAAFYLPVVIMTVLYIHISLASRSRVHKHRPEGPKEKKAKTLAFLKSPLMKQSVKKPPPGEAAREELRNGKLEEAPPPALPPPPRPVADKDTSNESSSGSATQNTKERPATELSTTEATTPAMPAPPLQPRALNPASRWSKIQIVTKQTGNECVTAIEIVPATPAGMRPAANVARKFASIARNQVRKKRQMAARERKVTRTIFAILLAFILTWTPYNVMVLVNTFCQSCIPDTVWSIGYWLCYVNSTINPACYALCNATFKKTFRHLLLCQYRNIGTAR

Consider `COc1ccc(Nc2nc(OC)nc(N3CCN(c4ccc(OC)cc4)CC3)n2)cc1`, for which, in assay [1], the cell count is 646. Further, the inhibition in assay [1] is -0.5% (inactive); in assay [3], -14.1% (inactive); in assay [7], 14% (inactive); in assay [8] it was -11.1% (inactive). Further, the inhibition of aggregation in assay [2] was -13.1% (inactive). The nuclei count in assay [2] was found to be 93.5%; in assay [3] it was 100%. The figures for the fluorescence slope in assay [4] and in assay [6] were -0.555 (inactive) and 0.00593 (inactive), respectively. Moreover, the NADPH fluorescence slope in assay [5] is -3.4e-05 (inactive).

Take `COc1ccc(C2=NOC(C(=O)NCc3ccc(F)cc3)C2)cc1OC` (centres undefined): the cell count in assay [1] is 601. Moreover, the inhibition in assay [1] is 14.3% (inactive); in assay [3], -172% (inactive); in assay [7], 22.8% (inactive); in assay [8], 82.8% (active). Besides, the inhibition of aggregation in assay [2] is -82.4% (inactive). Moreover, the nuclei count in assay [2] is 2.5%; in assay [3] it was 99.1%. For the same molecule, the fluorescence slope in assay [4] was -0.493 (inactive); in assay [6] it was 0.00618 (inactive). Moreover, the NADPH fluorescence slope in assay [5] was 4.2e-05 (inactive).

As for `CCCC(=O)N1CCN(c2ccc(NC(=O)c3ccc(Br)o3)cc2)CC1`, the cell count in assay [1] was 232. Also, the inhibition in assay [1] was 0.6% (inactive); in assay [3], -64.1% (inactive); in assay [7], -9.3% (inactive); in assay [8], -42.4% (inactive). Further, the inhibition of aggregation in assay [2] is 7.1% (inactive). The nuclei count in assay [2] was 58.2%; in assay [3] it was 116%. For the same molecule, the fluorescence slope was -0.457 (inactive) in assay [4] and 0.00487 (inactive) in assay [6]. Also, in assay [5], the NADPH fluorescence slope was 6.7e-06 (inactive).

As to `CCOc1ccccc1-c1nc(-c2ccc(NC(=O)Cc3ccccc3OC)cc2)no1`, the cell count in assay [1] is 484. For the same molecule, the inhibition was -5% (inactive) in assay [1], -54.6% (inactive) in assay [3], -18.2% (inactive) in assay [7] and -34.8% (inactive) in assay [8]. Also, in assay [2], the inhibition of aggregation is -2.4% (inactive). The nuclei count in assay [2] is 87.4%; in assay [3], 111%. The fluorescence slope was -0.527 (inactive) in assay [4] and 0.0078 (inactive) in assay [6]. For the same molecule, in assay [5], the NADPH fluorescence slope was -3.1e-05 (inactive).

Take `CCCN(CCO)Cc1cccc(Br)c1`: the cell count in assay [1] turned out to be 492. Also, the inhibition in assay [1] was -1.1% (inactive); in assay [3], -109% (inactive); in assay [7] it was 14.5% (inactive); in assay [8] it was 19.3% (inactive). Moreover, the inhibition of aggregation in assay [2] was 7.9% (inactive). Also, the nuclei count came to 93.6% in assay [2] and 109% in assay [3]. In addition, the fluorescence slope in assay [4] is -0.437 (inactive); in assay [6] it was 0.00547 (inactive). The NADPH fluorescence slope in assay [5] was 2.5e-05 (inactive).

In the case of `O=C(O)CCCCCNc1nc(=S)[nH]c2ccccc12`, the cell count in assay [1] is 494. Moreover, the inhibition in assay [1] is -7.5% (inactive); in assay [3] it was 9.6% (inactive); in assay [7] it was 11.5% (inactive); in assay [8] it was 19.2% (inactive). For the same molecule, the inhibition of aggregation in assay [2] was 20% (inactive). Further, the nuclei count in assay [2] was 102%; in assay [3], 105%. The results for the fluorescence slope in assay [4] and in assay [6] were -0.384 (inactive) and 0.0068 (inactive), respectively. Besides, the NADPH fluorescence slope in assay [5] was 2.9e-05 (inactive).

In the case of `O=c1nc(N2CCCC2)nc(Nc2ccccc2)[nH]1`, the cell count in assay [1] came to 478. The inhibition in assay [1] is 8.9% (inactive); in assay [3], -62.6% (inactive); in assay [7] it was 3.72% (inactive); in assay [8] it was 3.61% (inactive). The inhibition of aggregation in assay [2] was -12.9% (inactive). Further, the nuclei count in assay [2] was 112%; in assay [3], 115%. For the same molecule, the fluorescence slope in assay [4] was -0.559 (inactive); in assay [6] it was 0.00545 (inactive). Besides, the NADPH fluorescence slope in assay [5] was -4e-05 (inactive).

`O=C(NC(C(=O)c1ccccc1)n1ccc(=O)[nH]c1=O)c1ccccc1` (centres undefined): the cell count in assay [1] worked out at 596. For the same molecule, the inhibition was -5.6% (inactive) in assay [1], -6.1% (inactive) in assay [3], 6.2% (inactive) in assay [7] and 12% (inactive) in assay [8]. Further, the inhibition of aggregation in assay [2] was -13% (inactive). Further, the nuclei count in assay [2] and in assay [3] was 104% throughout. In addition, the values for the fluorescence slope in assay [4] and in assay [6] were -0.449 (inactive) and 0.00666 (inactive), respectively. The NADPH fluorescence slope in assay [5] is -9.3e-05 (inactive).

As for `CC(=O)Nc1ccc2nc(-c3cccnc3)[nH]c2c1`, the cell count in assay [1] was 435. The inhibition in assay [1] is -3.2% (inactive); in assay [3], -9.3% (inactive); in assay [7] it was -7.23% (inactive); in assay [8] it was -16.4% (inactive). The inhibition of aggregation in assay [2] is -1.8% (inactive). Besides, the nuclei count in assay [2] is 106%; in assay [3], 116%. Moreover, the fluorescence slope in assay [4] was -0.571 (inactive); in assay [6], 0.00606 (inactive). Besides, the NADPH fluorescence slope in assay [5] is 1.8e-05 (inactive).

As to `CCOC(=O)N1CCN(C(=O)c2ccc3nc4cc(Cl)ccc4c(=O)n3c2)CC1`, the cell count in assay [1] is 726. For the same molecule, the inhibition is -8.8% (inactive) in assay [1], 17.6% (inactive) in assay [3], 6.58% (inactive) in assay [7] and 6.7% (inactive) in assay [8]. The inhibition of aggregation in assay [2] was -19.4% (inactive). For the same molecule, the nuclei count in assay [2] and in assay [3] was 118% in each case. Besides, the fluorescence slope in assay [4] is -0.0121 (inactive); in assay [6] it was 0.00404 (inactive). Also, the NADPH fluorescence slope in assay [5] is 2.7e-06 (inactive).

`CCOC(=O)c1ccc(N2C(=O)C3CC=CCC3C2=O)cc1` (centres undefined): the cell count in assay [1] came to 640. In addition, the inhibition in assay [1] is -6.3% (inactive); in assay [3], 40.6% (inactive); in assay [7] it was 1.51% (inactive); in assay [8], -1.14% (inactive). The inhibition of aggregation in assay [2] is -0.1% (inactive). In addition, the values for the nuclei count in assay [2] and in assay [3] were 104% and 101%, respectively. Moreover, the fluorescence slope in assay [4] is -0.545 (inactive); in assay [6], 0.00473 (inactive). Besides, the NADPH fluorescence slope in assay [5] was -1.8e-05 (inactive).

For the molecule `CN1CCc2nc(SCC(=O)Nc3ccc(F)cc3)c(C#N)cc2C1`, in assay [1], the cell count was 646. Moreover, the inhibition in assay [1] was -14.8% (inactive); in assay [3] it was -75.1% (inactive); in assay [7], -24.5% (inactive); in assay [8], -52.9% (inactive). Further, the inhibition of aggregation in assay [2] is -16.9% (inactive). In addition, the nuclei count in assay [2] and in assay [3] was 101% in each case. Also, the figures for the fluorescence slope in assay [4] and in assay [6] were -0.456 (inactive) and 0.00558 (inactive), respectively. Besides, the NADPH fluorescence slope in assay [5] is 0.000133 (inactive).

In the case of `Cc1ccc(C)n1-c1ccc(N2CCOCC2)cc1`, the cell count in assay [1] worked out at 406. Further, the inhibition in assay [1] was 1% (inactive); in assay [3], -44.4% (inactive); in assay [7], 11.4% (inactive); in assay [8] it was 8.15% (inactive). Also, the inhibition of aggregation in assay [2] was 14.3% (inactive). The nuclei count was found to be 99.8% in assay [2] and 111% in assay [3]. Further, the results for the fluorescence slope in assay [4] and in assay [6] were -0.345 (inactive) and 0.00513 (inactive), respectively. In assay [5], the NADPH fluorescence slope was -5.6e-05 (inactive).

In the case of `CCOC(=O)c1[nH]c(C)c(C(=O)N2CCN(c3ccc(F)cc3)CC2)c1C`, the cell count in assay [1] stood at 755. For the same molecule, the inhibition is -2.2% (inactive) in assay [1], -175% (inactive) in assay [3], 1.11% (inactive) in assay [7] and 8.18% (inactive) in assay [8]. The inhibition of aggregation in assay [2] is -27% (inactive). In addition, the results for the nuclei count in assay [2] and in assay [3] were 118% and 119%, respectively. For the same molecule, the fluorescence slope in assay [4] was -0.451 (inactive); in assay [6], 0.00564 (inactive). In assay [5], the NADPH fluorescence slope is 1.1e-05 (inactive).
